From publication PMC4207537 (Journal of Medicinal Chemistry, 2014)
≈ marks a conversion by molar mass, not a printed value.

Key:
M. tuberculosis (H37Rv) = assay: MIC, microbroth dilution, M. tuberculosis; format: cell-based; conditions: Mycobacterium tuberculosis, read-out: MIC M. tuberculosis (H37Rv)
S. aureus Newman [1] = assay: Macromolecular synthesis; format: cell-based, Staphylococcus aureus; conditions: 4× MIC
S. aureus Newman [2] = assay: Membrane potential, DiOC2; format: cell-based, Staphylococcus aureus; conditions: DiOC2(3); up to 4× MIC
Method in brief: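 Flow cytometry with the membrane-potential probe DiOC2(3) on S. aureus Newman grown in Mueller–Hinton II to OD600nm ≈ 0.3 and exposed to test compound. CCCP served as positive control and vancomycin as negative control. Three biological replicates were run.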

E. coli topoisomerase I = biological target: T1, E. coli topoisomerase I (Escherichia coli, UniProt P06612); assay: Relaxation activity of E. coli topoisomerase I; format: biochemical
T1 sequence (P06612 1-865): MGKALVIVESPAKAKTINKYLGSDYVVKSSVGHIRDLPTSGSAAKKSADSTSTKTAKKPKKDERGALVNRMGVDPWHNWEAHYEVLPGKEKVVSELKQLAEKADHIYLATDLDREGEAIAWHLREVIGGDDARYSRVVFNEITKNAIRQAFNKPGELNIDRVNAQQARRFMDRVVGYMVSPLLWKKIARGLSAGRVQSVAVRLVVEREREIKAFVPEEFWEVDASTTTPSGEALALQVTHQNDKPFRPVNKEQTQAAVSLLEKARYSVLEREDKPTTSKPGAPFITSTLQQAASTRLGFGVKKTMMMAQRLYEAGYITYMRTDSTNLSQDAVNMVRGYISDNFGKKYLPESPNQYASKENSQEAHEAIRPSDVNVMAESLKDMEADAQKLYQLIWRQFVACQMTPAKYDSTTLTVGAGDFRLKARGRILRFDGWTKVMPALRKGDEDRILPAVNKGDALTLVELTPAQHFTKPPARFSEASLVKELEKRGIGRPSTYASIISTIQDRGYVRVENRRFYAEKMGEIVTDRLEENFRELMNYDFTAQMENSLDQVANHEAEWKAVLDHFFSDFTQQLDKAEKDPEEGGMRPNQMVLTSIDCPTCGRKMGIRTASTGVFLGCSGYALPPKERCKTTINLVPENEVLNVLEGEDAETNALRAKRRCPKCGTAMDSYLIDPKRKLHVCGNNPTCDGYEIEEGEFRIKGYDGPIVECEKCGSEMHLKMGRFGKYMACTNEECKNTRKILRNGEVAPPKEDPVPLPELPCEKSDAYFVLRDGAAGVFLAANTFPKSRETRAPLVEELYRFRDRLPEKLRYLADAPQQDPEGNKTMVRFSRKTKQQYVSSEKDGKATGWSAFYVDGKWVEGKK

E. coli topoisomerase IV = E. coli topoisomerase IV (Escherichia coli, UniProt P0AFI2+P20083); assay: E. coli topoisomerase IV decatenation assay; format: biochemical
[3] = biological target: Mycobacterium tuberculosis MurE ligase; conditions: read-out: MurE ligase IC50; ATP-dependent MurE ligase; cited from earlier work
[4] = test system: multidrug-resistant (MDR) strains of clinically relevant Staphylococcus aureus; conditions: natural olympicin A; cited from earlier work
Clostridium difficile = conditions: synthetic olympicin A; cited from earlier work
E. faecalis (ATCC 33186) = assay: microbe, parasite or virus in culture; format: cell-based; conditions: Enterococcus faecalis, ATCC33186, read-out: MIC E. faecalis (ATCC 33186)
S. aureus Newman [5] = assay: Time kill experiments; format: cell-based, Staphylococcus aureus; conditions: for type of killing (bactericidal / bacteriostatic): time kill, up to 24 h
S. aureus Newman [6] = assay: Selection of spontaneous mutants; format: cell-based, Staphylococcus aureus; conditions: concentrations between 1× and 4× MIC
[7] = test system: Gram-positive bacteria tested (E. faecalis, MSSA, and MRSA); assay: MIC range over the Gram-positive bacteria tested; format: cell-based, Enterococcus faecalis, Staphylococcus aureus; conditions: range over E. faecalis and S. aureus (MSSA, MRSA) strains
S. aureus Newman [8] = assay: microbe, parasite or virus in culture; format: cell-based; conditions: Staphylococcus aureus, read-out: MIC against S. aureus Newman

Chain of E. coli topoisomerase IV (P0AFI2 whole entry): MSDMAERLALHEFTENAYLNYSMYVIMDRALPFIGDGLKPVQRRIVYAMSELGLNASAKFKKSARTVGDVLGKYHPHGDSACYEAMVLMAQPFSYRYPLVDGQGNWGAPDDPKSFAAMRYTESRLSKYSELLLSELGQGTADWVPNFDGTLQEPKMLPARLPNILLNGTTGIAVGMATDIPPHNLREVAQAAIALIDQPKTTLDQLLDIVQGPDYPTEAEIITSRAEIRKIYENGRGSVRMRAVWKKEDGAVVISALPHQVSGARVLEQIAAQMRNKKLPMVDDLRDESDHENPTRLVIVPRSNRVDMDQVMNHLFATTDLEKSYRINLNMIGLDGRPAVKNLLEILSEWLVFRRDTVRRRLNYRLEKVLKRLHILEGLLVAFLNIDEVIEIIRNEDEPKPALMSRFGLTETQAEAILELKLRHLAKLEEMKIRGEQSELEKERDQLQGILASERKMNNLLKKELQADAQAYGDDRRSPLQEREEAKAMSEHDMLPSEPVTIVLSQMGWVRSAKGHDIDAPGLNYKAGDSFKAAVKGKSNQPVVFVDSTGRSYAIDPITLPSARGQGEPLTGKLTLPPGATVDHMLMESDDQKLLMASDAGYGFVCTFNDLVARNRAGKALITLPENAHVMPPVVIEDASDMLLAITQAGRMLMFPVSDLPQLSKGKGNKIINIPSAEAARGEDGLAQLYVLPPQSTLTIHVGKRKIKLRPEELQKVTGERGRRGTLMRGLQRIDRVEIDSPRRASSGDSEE
Chain of E. coli topoisomerase IV (P20083 whole entry): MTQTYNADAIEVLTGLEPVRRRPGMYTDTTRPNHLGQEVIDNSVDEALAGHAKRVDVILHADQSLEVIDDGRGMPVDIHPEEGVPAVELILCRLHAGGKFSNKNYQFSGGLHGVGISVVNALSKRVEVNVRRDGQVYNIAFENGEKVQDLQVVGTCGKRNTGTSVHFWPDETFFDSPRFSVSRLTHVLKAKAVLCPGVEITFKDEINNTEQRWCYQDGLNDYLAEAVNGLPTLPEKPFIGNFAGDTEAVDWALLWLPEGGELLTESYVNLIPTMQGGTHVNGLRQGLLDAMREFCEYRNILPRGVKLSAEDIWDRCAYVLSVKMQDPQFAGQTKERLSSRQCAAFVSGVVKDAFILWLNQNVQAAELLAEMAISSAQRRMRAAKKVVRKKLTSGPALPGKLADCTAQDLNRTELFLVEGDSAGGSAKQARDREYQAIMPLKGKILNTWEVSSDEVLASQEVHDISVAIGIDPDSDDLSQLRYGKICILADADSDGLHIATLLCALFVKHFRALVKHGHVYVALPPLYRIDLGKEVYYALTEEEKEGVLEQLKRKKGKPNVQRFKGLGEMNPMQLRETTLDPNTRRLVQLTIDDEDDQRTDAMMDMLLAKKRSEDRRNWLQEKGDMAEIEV

## CC[C@H](C)C(=O)c1c(O)cc(O)cc1OC/C=C(\C)CCC=C(C)C [Compound 2a, (S,E)-1-(2-((3,7-Dimethylocta-2,6-dien-1-yl)oxy)-4,6-dihydroxyphenyl)-2-methylbutan-1-one]
M. tuberculosis (H37Rv)
  MIC: 200 µg/mL (≈ 577 µM)
S. aureus Newman [1]
  effect on macromolecular synthesis (DNA, RNA, protein): Several key biosynthetic processes were simultaneously inhibited
S. aureus Newman [2]
  effect on membrane potential: dissipated the membrane potential
E. coli topoisomerase I
  IC50: > 500 µM
E. coli topoisomerase IV
  IC50: 30 to 60 µM
[3]
  IC50: 75 µM
[4]
  MIC against a panel of MDR S. aureus strains: 0.5 to 1 µg/mL
  previously reported anti S. aureus activity (MIC): 0.5 to 1 µg/mL
Clostridium difficile
  MIC against Clostridium difficile: 1 to 2 µg/mL

## CCC(C)C(=O)c1c(O)cc(O)cc1OC/C=C(\C)CCC=C(C)C (stereo not drawn) [Compound 2b, (E)-1-(2-((3,7-Dimethylocta-2,6-dien-1-yl)oxy)-4,6-dihydroxyphenyl)-2-methylbutan-1-one]
E. faecalis (ATCC 33186)
  MIC: 1.56 µg/mL (≈ 4.5 µM)

## CCCCCCCCOc1cc(O)cc(O)c1C(=O)C(C)CC (stereo not drawn) [Compound 2e, 1-(2,4-Dihydroxy-6-(octyloxy)phenyl)-2-methylbutan-1-one]
E. coli topoisomerase I
  IC50: > 500 µM
E. coli topoisomerase IV
  IC50: 30 to 60 µM

## CC1(C)C2CC=C(/C=C/C(=O)c3ccc(O)cc3O)C1C2 (stereo not drawn) [Compound 3g, (E)-1-(2,4-Dihydroxyphenyl)-3-(6,6-dimethylbicyclo[3.1.1]hept-2-en-2-yl)prop-2-en-1-one]
S. aureus Newman [5]; at its MIC (1×)
  time required to achieve a 3 log reduction in cells: up to 24 h
S. aureus Newman [5]
  type of killing (bactericidal / bacteriostatic): concentration-dependent killing
S. aureus Newman [6]
  frequency of spontaneous mutants: could not be selected
S. aureus Newman [1]
  effect on macromolecular synthesis (DNA, RNA, protein): Several key biosynthetic processes were simultaneously inhibited
S. aureus Newman [2]
  effect on membrane potential: dissipated the membrane potential
E. coli topoisomerase I
  IC50: > 500 µM
E. coli topoisomerase IV
  IC50: 60 to 120 µM

## CC1(C)C2CC=C(C3CC(=O)c4ccc(O)cc4O3)C1C2 (stereo not drawn) [Compound 3j, 2-(6,6-Dimethylbicyclo[3.1.1]hept-2-en-2-yl)-7-hydroxychroman-4-one]
[7]
  MIC range against Gram-positive bacteria tested: largely inactive

## CC(C)=CCCC(C)CC1CC(=O)c2c(O)cccc2O1 (stereo not drawn) [Compound 3l, 2-(2,6-Dimethylhept-5-en-1-yl)-5-hydroxychroman-4-one]
[7]
  MIC range against Gram-positive bacteria tested: not active

## CCCCCCCC1CC(=O)c2c(O)cc(O)cc2O1 (stereo not drawn) [Compound 5f, 2-Heptyl-5,7-dihydroxychroman-4-one]
E. coli topoisomerase I
  IC50: > 500 µM
E. coli topoisomerase IV
  IC50: 120 to 250 µM

## CC(C)=CCCC(C)CC1CC(=O)c2c(O)cc(O)cc2O1 (stereo not drawn) [Compound 5j, 2-(2,6-Dimethylhept-5-en-1-yl)-5,7-dihydroxychroman-4-one]
S. aureus Newman [6]
  frequency of spontaneous mutants: could not be selected
S. aureus Newman [1]
  effect on macromolecular synthesis (DNA, RNA, protein): Several key biosynthetic processes were simultaneously inhibited
S. aureus Newman [2]
  effect on membrane potential: dissipated the membrane potential

## C=CCOc1ccccc1/C=C/C(=O)c1ccc(O)cc1O [Compound 8a, (E)-3-(2-(Allyloxy)phenyl)-1-(2,4-dihydroxyphenyl)prop-2-en-1-one]
S. aureus Newman [5]
  type of killing (bactericidal / bacteriostatic): rapidly bactericidal
S. aureus Newman [6]
  frequency of spontaneous mutants: could not be selected
S. aureus Newman [1]
  effect on macromolecular synthesis (DNA, RNA, protein): Several key biosynthetic processes were simultaneously inhibited
E. coli topoisomerase I
  IC50: > 500 µM
E. coli topoisomerase IV
  IC50: 250 to 500 µM

## CCCCCCOc1ccccc1/C=C/C(=O)c1ccc(O)cc1O [Compound 8b, (E)-1-(2,4-Dihydroxyphenyl)-3-(2-(hexyloxy)phenyl)prop-2-en-1-one]
E. coli topoisomerase I
  IC50: > 500 µM
E. coli topoisomerase IV
  IC50: 60 to 120 µM

## O=C(/C=C/c1ccc(N2CCCCC2)cc1)c1ccc(O)cc1O [Compound 8d, (E)-1-(2,4-Dihydroxyphenyl)-3-(4-(piperidin-1-yl)phenyl)prop-2-en-1-one]
S. aureus Newman [8]
  MIC: 6.25 µg/mL (≈ 19.3 µM)
S. aureus Newman [5]
  type of killing (bactericidal / bacteriostatic): entirely bacteriostatic
S. aureus Newman [1]
  effect on macromolecular synthesis (DNA, RNA, protein): Several key biosynthetic processes were simultaneously inhibited
S. aureus Newman [2]
  effect on membrane potential: dissipated the membrane potential
E. coli topoisomerase I
  IC50: > 500 µM
E. coli topoisomerase IV
  IC50: 500 to 1000 µM

## CCCCCCOc1ccccc1C1CC(=O)c2ccc(O)cc2O1 (stereo not drawn) [Compound 8j, 2-(2-(Hexyloxy)phenyl)-7-hydroxychroman-4-one]
E. coli topoisomerase I
  IC50: > 500 µM
E. coli topoisomerase IV
  IC50: > 1000 µM

## CCCCCCCCOc1ccccc1C1CC(=O)c2ccc(O)cc2O1 (stereo not drawn) [Compound 8k, 7-Hydroxy-2-(2-(octyloxy)phenyl)chroman-4-one]
E. coli topoisomerase I
  IC50: > 500 µM
E. coli topoisomerase IV
  IC50: > 1000 µM

## O=C(O)c1cn(C2CC2)c2cc(N3CCNCC3)c(F)cc2c1=O [ciprofloxacin]
S. aureus Newman [8]
  MIC: 0.25 µg/mL (≈ 0.754 µM)

## CC[C@H]1OC(=O)[C@H](C)[C@@H](O[C@H]2C[C@@](C)(OC)[C@@H](O)[C@H](C)O2)[C@H](C)[C@@H](O[C@@H]2O[C@H](C)C[C@H](N(C)C)[C@H]2O)[C@](C)(O)C[C@@H](C)C(=O)[C@H](C)[C@@H](O)[C@]1(C)O [erythromycin]
S. aureus Newman [8]
  MIC: 0.78 µg/mL (≈ 1.06 µM)

## C/C(=C\C(=O)OCCCCCCCCC(=O)O)C[C@@H]1OC[C@H](C[C@@H]2O[C@H]2[C@@H](C)[C@H](C)O)[C@@H](O)[C@H]1O [mupirocin, reference compound]
S. aureus Newman [5]
  type of killing (bactericidal / bacteriostatic): either bacteriostatic or slowly bactericidal

## CN[C@H](CC(C)C)C(=O)N[C@H]1C(=O)N[C@@H](CC(N)=O)C(=O)N[C@H]2C(=O)N[C@H]3C(=O)N[C@H](C(=O)N[C@H](C(=O)O)c4cc(O)cc(O)c4-c4cc3ccc4O)[C@H](O)c3ccc(c(Cl)c3)Oc3cc2cc(c3O[C@@H]2O[C@H](CO)[C@@H](O)[C@H](O)[C@H]2O[C@H]2C[C@](C)(N)[C@H](O)[C@H](C)O2)Oc2ccc(cc2Cl)[C@H]1O [vancomycin, reference compound]
S. aureus Newman [5]
  type of killing (bactericidal / bacteriostatic): either bacteriostatic or slowly bactericidal
S. aureus Newman [2]
  effect on membrane potential: failed to affect the membrane potential
